# In publication PMC7680388 (Cell chemical biology, 2020):
# Like-named read-outs stand apart in the source and are kept apart here.
# How the values were obtained:
# solid tumors = settings: ref Huang et al., 2014; cited from earlier work
# MM.1R cells = experiment: Apoptosis flow cytometry; type: cell-based, Homo sapiens
# Method in brief: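 MM.1R cells were treated with test compound (10 μM) or vehicle (0.1% DMSO) for 8, 16 and 24 h. Cells were washed twice in cold DPBS and resuspended in cold Annexin V buffer (HEPES, EDTA, CaCl2) with 5 μg/mL Annexin V-510 and 50 μg/mL PI. They were held 15 min at room temperature in the dark, then run by flow cytometry (violet/blue lasers). Annexin V+/PI− cells were scored apoptotic; three biological replicates.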
# [1] = system: cancer (in cellulo and in vivo); settings: ref Anchoori et al., 2013; cited from earlier work
# Rpn13 [2] = biological target: T1, Rpn13 (Homo sapiens, UniProt Q16186); settings: two different cancer cell lines, ref Dickson, et al., submitted, cited from earlier work
# Rpn13 [3] = biological target: T1, Rpn13; settings: ref Anchoori et al., 2013; cited from earlier work
# 26S proteasome = experiment: Deubiquitylase activity of purified 26S proteasome; type: biochemical, human; settings: KDT-11 10 μM; b-AP15 1 μM; 1 nM purified 26S proteasome, 5 mM ATP; biological triplicate; Fig. 2F
# T1 sequence (Q16186 whole entry): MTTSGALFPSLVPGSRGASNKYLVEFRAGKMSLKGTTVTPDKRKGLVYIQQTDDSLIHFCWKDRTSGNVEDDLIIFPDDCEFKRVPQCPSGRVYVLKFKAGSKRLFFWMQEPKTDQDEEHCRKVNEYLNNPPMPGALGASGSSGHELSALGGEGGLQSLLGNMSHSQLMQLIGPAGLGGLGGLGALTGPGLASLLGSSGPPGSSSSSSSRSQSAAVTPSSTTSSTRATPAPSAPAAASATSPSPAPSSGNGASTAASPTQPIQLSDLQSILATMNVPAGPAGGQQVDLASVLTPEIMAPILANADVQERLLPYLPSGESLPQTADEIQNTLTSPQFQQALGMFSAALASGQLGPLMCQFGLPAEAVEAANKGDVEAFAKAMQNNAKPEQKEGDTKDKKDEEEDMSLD
smiles,measurement,setting,value
CC(C)C[C@H](NC(=O)[C@H](Cc1ccccc1)NC(=O)c1cnccn1)B(O)O [Bortezomib],dose-limiting toxicity,solid tumors,dose-limiting toxicity
same,efficacy as a single agent in solid tumors,solid tumors,unsuccessful as a single agent to treat solid tumors
same,"induction of apoptosis and cell death, Annexin V/PI staining","MM.1R cells; 8, 16 and 24 hours",induces apoptosis and cell death rapidly
same,cells both Annexin V- and PI-positive,"MM.1R cells; 16 hours, KDT-11 10 μM (Fig. 4), Bortezomib Supplementary Figure 4",≈ 85%
Cl.N[C@@H](Cc1ccccc1)C(=O)N1C/C(=C/c2ccc(Cl)c(Cl)c2)C(=O)/C(=C\c2ccc(Cl)c(Cl)c2)C1 [RA190],anti-cancer activity in cellulo and in vivo,[1],displays interesting anti-cancer activity in cellulo and in vivo
same,engagement of Rpn13 in cellulo,Rpn13 [2],Rpn13 is not engaged by this compound in cellulo
same,engagement of Rpn13 in cellulo,Rpn13 [2]; listed as RA-190,does not engage Rpn13 in cells
same,engagement of Rpn13 in vitro,Rpn13 [3],engages Rpn13 selectively in vitro
C=CC(=O)N1C/C(=C\c2ccc([N+](=O)[O-])cc2)C(=O)/C(=C/c2ccc([N+](=O)[O-])cc2)C1 [b-AP15],effect on rate of Ub-AMC hydrolysis by 26S proteasome,26S proteasome,greater inhibition
